Results from PubChem BioAssay.
The source made the active and inactive calls.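 How the source made its calls, unless noted: active means fluorescence slope after compound addition differing from the mean of all tested samples at 99.7% confidence, mostly higher but some lower; inactive means the rest.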

Assays:
[1] = inhibitors of TNFa-induced NFkB p65 translocation, primary screen, imaging, HUVEC, MLSMR starter and 10KST1 sets (AID 438;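 active means inhibition above 20% together with a positive visual image hit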;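 further: compound added about 3h40 before a 20 min TNFalpha stimulation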;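 on inhibition: signal is the nuclear over cytoplasmic p65 intensity ratio per well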); conditions: HUVEC TNFa-induced p65 nuclear translocation; cell count: measured here: nuclei count (cytotoxicity indicator), at 2.08 µM; inhibition: at 2 µM, stronger effect = higher value, 0% TNFa-plus-vehicle, 100% no-TNFa wells
[2] = endothelial E-selectin expression blockers – imaging, HUVEC, immunofluorescence, MLSMR starter and 10KST1 sets, primary screen (AID 487;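 active means visually confirmed hit in the image check and inhibition above 20%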;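 on inhibition: signal is fraction of cell area covered by stained E-selectin grains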;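 on nuclei count: 100% = median nuclei count of all wells on the same plate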); conditions: HUVEC TNFalpha-induced E-selectin immunofluorescence imaging, at 2 µM; inhibition: stronger effect = higher value; nuclei count: measured here: cell number, toxicity
[3] = Primary imaging screen for DUSP6 inhibitors that restore phospho-Erk in transfected HeLa cells, chemical complementation (AID 609;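 active means compounds giving at least 50% inhibition in the cell-based MKP-3 phosphatase rescue imaging test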;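 on inhibition: phospho-Erk level distribution per well compared with pooled transfected vehicle control wells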); conditions: HeLa MKP-3 transfected, phospho-Erk imaging KS statistic, at 10 µM, cells stimulated with TPA for 15 min
[4] = molecular target: Dual specificity protein phosphatase 6 (Homo sapiens) (UniProt Q16828); assay: as above; conditions: HeLa MKP-3 transfected, phospho-Erk imaging KS statistic; at 10 µM; stronger effect = higher value; cells stimulated with TPA for 15 min
Dual specificity protein phosphatase 6 (Homo sapiens), sequence (Q16828 whole entry, looked up): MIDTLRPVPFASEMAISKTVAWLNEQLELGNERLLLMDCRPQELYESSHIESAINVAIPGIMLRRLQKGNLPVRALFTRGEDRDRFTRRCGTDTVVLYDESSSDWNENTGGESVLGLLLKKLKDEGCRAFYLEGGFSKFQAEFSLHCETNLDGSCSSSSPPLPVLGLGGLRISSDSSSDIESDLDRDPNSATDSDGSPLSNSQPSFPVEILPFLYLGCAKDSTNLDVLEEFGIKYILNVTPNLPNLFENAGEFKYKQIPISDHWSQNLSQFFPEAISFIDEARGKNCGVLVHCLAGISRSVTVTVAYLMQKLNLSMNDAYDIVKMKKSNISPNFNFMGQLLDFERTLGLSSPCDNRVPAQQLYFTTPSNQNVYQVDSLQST

[5] = molecular target: Voltage-gated potassium channel subunit beta-2 (Rattus norvegicus) (UniProt P62483); assay: inhibitors of rat Kvbeta2 reductase activity – biochemical, NADPH fluorescence, primary screen (AID 622;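 active means fluorescence slope higher than the sample average by over 3 SD, cut at about -0.22 in these data, passing the limit was not always enough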;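 further: slope of raw intensity against log time taken from 70 to 1610 s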); conditions: recombinant KvBeta, 4-cyanobenzaldehyde reduction, at 10 µM, stronger effect = higher value
Voltage-gated potassium channel subunit beta-2 (Rattus norvegicus), sequence (P62483 whole entry, looked up): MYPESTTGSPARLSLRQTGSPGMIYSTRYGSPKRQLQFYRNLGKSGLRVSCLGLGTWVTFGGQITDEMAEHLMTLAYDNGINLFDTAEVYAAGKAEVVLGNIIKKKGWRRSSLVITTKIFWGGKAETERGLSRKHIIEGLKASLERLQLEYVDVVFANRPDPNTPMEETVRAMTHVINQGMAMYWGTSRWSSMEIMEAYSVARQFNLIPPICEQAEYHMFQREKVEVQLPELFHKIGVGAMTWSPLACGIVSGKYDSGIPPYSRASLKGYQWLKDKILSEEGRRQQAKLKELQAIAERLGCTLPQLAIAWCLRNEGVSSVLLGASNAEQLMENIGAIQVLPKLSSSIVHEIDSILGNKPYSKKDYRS

[6] = molecular target: Voltage-gated potassium channel subunit beta-2 (Rattus norvegicus) (UniProt P62483); assay: enhancers of rat Kvbeta2 NADPH turnover – biochemical, NADPH fluorescence, primary screen (AID 623;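 active means NADPH fluorescence slope more negative than the mean of all samples by about 3 SD, 99.7% confidence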;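 further: fluorescence intensity change per second fitted from 20 to 320 s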); conditions: Recombinant KvBeta, NADPH fluorescence decrease slope, 10 min; at 10 µM; stronger effect = lower value
[7] = molecular target: Muscarinic acetylcholine receptor M4 (Homo sapiens) (UniProt P08173); assay: M4-linked GIRK flux change, two-sided – cell-based, HEK293 M4/GIRK, thallium flux, BTC-AM, M4 allosteric agonist project, primary screen (AID 625); conditions: at 10 µM, actives lie on both sides;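 further: thallium influx through GIRK channels coupled to M4 in HEK293 cells with BTC-AM dye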
Muscarinic acetylcholine receptor M4 (Homo sapiens), sequence (P08173 whole entry, looked up): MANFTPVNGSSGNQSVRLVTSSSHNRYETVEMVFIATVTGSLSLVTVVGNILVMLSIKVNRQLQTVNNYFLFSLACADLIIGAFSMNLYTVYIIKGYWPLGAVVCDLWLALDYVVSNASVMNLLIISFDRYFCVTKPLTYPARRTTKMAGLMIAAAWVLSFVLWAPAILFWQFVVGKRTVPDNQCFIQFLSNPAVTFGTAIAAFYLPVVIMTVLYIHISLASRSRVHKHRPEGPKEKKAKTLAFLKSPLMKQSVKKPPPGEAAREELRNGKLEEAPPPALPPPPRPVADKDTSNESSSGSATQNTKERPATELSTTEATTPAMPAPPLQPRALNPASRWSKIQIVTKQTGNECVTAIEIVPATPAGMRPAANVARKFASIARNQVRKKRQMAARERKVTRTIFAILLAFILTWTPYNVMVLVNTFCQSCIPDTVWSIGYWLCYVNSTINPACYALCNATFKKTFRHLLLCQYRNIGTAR
Outline: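 Material: M4/GIRK1/GIRK2 stable HEK293 cell line. Medium: pH 7.3 thallium assay buffer. Dosing: single compound concentration, 10 µM final. Schedule: 1 h dye loading, 2 min kinetic read. Measured by: kinetic fluorescence with BTC-AM dye. Read-out: post-addition slope, 15–24 s, of baseline-normalized fluorescence. Benchmarks: carbachol and DMSO controls.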

[8] = inhibitors of larval lipid processing in zebrafish, primary screen, whole organism, PED6 fluorescence, gall bladder and intestine (AID 686;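 active means a full or partial loss of lipid-probe fluorescence in the fish gall bladder, intestine or both, judged by eye; inactive means no fluorescence loss, or compound toxic to the fish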;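 further: larvae 5 to 7 days old with five fish per well; signal comes from phospholipase A2 cleavage of quenched PED6 carried via bile; overnight exposure to compound and PED6 before scoring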); conditions: Zebrafish larvae PED6 lipid processing, fluorescence scoring; screened at 20 µM (by protocol)
Outline: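 System: live zebrafish larvae aged 5-7 days, whole organism; measure: graded gall bladder and intestinal fluorescence inhibition per well; incubation: overnight exposure; reagent: ingested quenched lipid PED6 at 100 nM; signal: By-eye fluorescence microscopy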

[9] = loss of swimming-algae plug formation – whole organism, Chlamydomonas reinhardtii, WT vs cilia-less mutant, absorbance, 96-well, primary screen (AID 463189;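 active means inhibition at or above 50% relative to wild type and mutant plate controls; inactive means inhibition below 50%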;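 further: 0% = wild type cc124 cells in DMSO and 100% = ciliumless bld1 mutant cells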); conditions: Chlamydomonas reinhardtii gravitaxis, OD600 absorbance, 2 days; at 10 µM; stronger effect = higher value
[10] = measured here: cell density z-score
[11] = measured here: nuclear c-Myc green intensity z-score
[12] = measured here: nuclear pErk red intensity z-score, stronger effect = higher value

Structure (SMILES) | cell count [1] | inhibition [1] | inhibition [2] | nuclei count [2] [%] | z-score [3, 10] | z-score [3, 11] | z-score [3, 12] | inhibition [4] | fluorescence slope [5] | NADPH fluorescence slope [6] | fluorescence slope [7] | outcome [8] | inhibition [9]
COc1ccc(C(=O)c2oc3nc(C)cc(C)c3c2N)cc1 | 400 | 3.1% (inactive) | 7.4% (inactive) | 117 | 1.15 | -1.17 | -0.769 | 19.4% (inactive) | -0.379 (inactive) | -2e-05 (inactive) | 0.00438 (inactive) | inactive | 23.4% (inactive)
CC(C)(C)c1cc(-c2ccco2)c(C#N)c(SCC#N)n1 | 685 | 6.9% (inactive) | -48.1% (inactive) | 116 | 0.036 | 0.336 | 0.596 | -9.53% (inactive) | -0.442 (inactive) | -7.2e-05 (inactive) | 0.0081 (inactive) | inactive | -12.6% (inactive)
CCCOc1ccc(C2/C(=C(/O)c3ccccc3)C(=O)C(=O)N2CCCN(C)C)cc1OC (stereo unspecified) | 399 | -2.9% (inactive) | -92.3% (inactive) | 157 | 0.261 | -0.731 | -0.508 | 18.2% (inactive) | -0.463 (inactive) | -0.000127 (inactive) | 0.00492 (inactive) | inactive | 26.4% (inactive)
CCCCCOc1ccccc1C(=O)NCC(=O)O | 376 | -5% (inactive) | -55.5% (inactive) | 169 | 0.663 | -0.72 | -0.603 | -0.584% (inactive) | -0.438 (inactive) | -9.1e-05 (inactive) | 0.00543 (inactive) | inactive | -2.86% (inactive)
Cc1nc2c(o1)CCc1ccccc1C2N1CCN(C)CC1 (stereo unspecified) | 557 | 1.3% (inactive) | -37.3% (inactive) | 103 | 0.777 | -1.51 | 1.56 | 17.8% (inactive) | -0.412 (inactive) | -3.4e-05 (inactive) | 0.00552 (inactive) | inactive | 29.5% (inactive)
Oc1oc(-c2ccco2)nc1C=Nc1cccc(Cl)c1 | 562 | 5.6% (inactive) | -19% (inactive) | 131 | -0.184 | -1.01 | 0.105 | -12.6% (inactive) | -0.449 (inactive) | -0.000133 (inactive) | 0.00392 (inactive) | inactive | -1.6% (inactive)
Nc1nc2n(n1)C(c1cccs1)CC(c1ccc(F)cc1)N2 (stereo unspecified) | 385 | 5.4% (inactive) | -40.7% (inactive) | 141 | 0.349 | 0.295 | -0.128 | 5.65% (inactive) | -0.436 (inactive) | -0.000111 (inactive) | 0.00473 (inactive) | inactive | 0.994% (inactive)
CC(C)COC(=O)CCNc1n[nH]c(=O)[nH]c1=O | 622 | -4.8% (inactive) | -26.4% (inactive) | 174 | 0.623 | -0.835 | -0.389 | -11.5% (inactive) | -0.505 (inactive) | -4.2e-05 (inactive) | 0.00627 (inactive) | inactive | -4.85% (inactive)
COc1ccc(OC)c(C2/C(=C(\O)c3ccc(OC)c(Cl)c3)C(=O)C(=O)N2CCN(C)C)c1 (stereo unspecified) | 680 | -6.8% (inactive) | -97.8% (inactive) | 173 | -0.468 | -0.414 | -1.65 | -2.91% (inactive) | -0.449 (inactive) | -3.7e-05 (inactive) | 0.00525 (inactive) | inactive | 14% (inactive)
Cc1cc(CCC(=O)O)c(C)cc1CCC(=O)O | 593 | 0.2% (inactive) | -64.2% (inactive) | 149 | 0.485 | 1.16 | -0.56 | 5.35% (inactive) | -0.452 (inactive) | -0.000105 (inactive) | 0.00588 (inactive) | inactive | 1.89% (inactive)
O=C1CC(c2ccccc2)n2nc(NS(=O)(=O)c3ccccc3)nc2N1 (stereo unspecified) | 363 | -12.1% (inactive) | -108% (inactive) | 114 | 1.38 | -0.224 | -0.593 | 14.4% (inactive) | -0.486 (inactive) | -2.9e-05 (inactive) | 0.00519 (inactive) | inactive | -8.7% (inactive)
O=C1C(=O)N(Cc2cccnc2)C(c2ccccn2)/C1=C(/O)c1ccc(Br)cc1 (stereo unspecified) | 486 | -5.3% (inactive) | -24.5% (inactive) | 156 | 1.28 | -0.786 | -0.613 | 4.37% (inactive) | -0.457 (inactive) | -4.3e-05 (inactive) | 0.00516 (inactive) | inactive | -1.46% (inactive)
COc1ccc(CCNc2oc(COc3ccccc3)nc2C#N)cc1 | 481 | -2.4% (inactive) | -411% (inactive) | 140 | 0.781 | 0.424 | 0.61 | -3.95% (inactive) | -0.409 (inactive) | -5.2e-05 (inactive) | 0.00409 (inactive) | inactive | -2.43% (inactive)
CCOC(=O)Cn1nc(C)c2ccccc2c1=O | 579 | -1.2% (inactive) | -43.5% (inactive) | 154 | 1.29 | -0.0748 | 0.243 | 7.21% (inactive) | -0.515 (inactive) | -0.000104 (inactive) | 0.00507 (inactive) | inactive | -2.22% (inactive)
COC(=O)c1sc2nc(N3CCCCC3)c3c(c2c1N)CC(C)(C)N(C)C3 | 365 | -3.8% (inactive) | -114% (inactive) | 173 | -0.314 | 1.33 | 0.691 | 3.42% (inactive) | -0.155 (active) | 8.1e-06 (inactive) | 0.00431 (inactive) | inactive | 7.69% (inactive)
O=c1[nH]c(CN(CCO)CCO)nc2c1C1(CCCCC1)Cc1ccccc1-2 | 692 | -15.1% (inactive) | -131% (inactive) | 181 | 0.688 | 0.303 | 0.475 | 9.91% (inactive) | -0.47 (inactive) | -5.1e-05 (inactive) | 0.00503 (inactive) | inactive | 1.18% (inactive)
Cc1ccc(-n2c(SCC(=O)NCc3ccco3)nc3nc4c(cc3c2=O)COC(C)(C)C4)cc1 | 518 | -21.3% (inactive) | 9.1% (inactive) | 176 | 0.611 | -1.97 | 0.29 | 3.97% (inactive) | -0.408 (inactive) | -1.9e-05 (inactive) | 0.00603 (inactive) | inactive | 17% (inactive)
CC(C)COc1ccc(C(=O)OCCN2CCOCC2)c(O)c1 | 551 | -4.8% (inactive) | 5.6% (inactive) | 138 | 0.333 | -1.8 | 0.367 | 19.8% (inactive) | -0.366 (inactive) | -3.7e-07 (inactive) | 0.00568 (inactive) | inactive | 20.9% (inactive)
Cc1ccc(C(=O)NCCCNCCCNC(=O)c2ccc(C)nc2)cn1 | 393 | -2.8% (inactive) | -153% (inactive) | 151 | 0.349 | -0.364 | -0.725 | 3.56% (inactive) | -0.471 (inactive) | -8.7e-05 (inactive) | 0.00476 (inactive) | inactive | 0.875% (inactive)
Cc1ccc(C2/C(=C(\O)c3ccc4c(c3)OCCO4)C(=O)C(=O)N2CCCN(C)C)o1 (stereo unspecified) | 360 | -5.9% (inactive) | 24.2% (inactive) | 113 | -1.73 | 0.575 | -0.16 | 14% (inactive) | -0.474 (inactive) | -8.1e-06 (inactive) | 0.00787 (inactive) | inactive | -17.7% (inactive)
CN(CCNC(=O)c1ccc(/C=N/O)nc1)Cc1ccccc1 | 620 | -9.1% (inactive) | -41% (inactive) | 182 | -0.419 | -0.398 | -0.0227 | 1.63% (inactive) | -0.479 (inactive) | -5.2e-05 (inactive) | 0.00471 (inactive) | inactive | 1.08% (inactive)
CCc1cc(=O)oc2cc(C)c(CN3CCCC(C)C3)c(O)c12 (stereo unspecified) | 539 | -7.1% (inactive) | -2.7% (inactive) | 109 | 1.56 | 0.423 | -0.74 | 12.7% (inactive) | -0.486 (inactive) | -2.8e-05 (inactive) | 0.00473 (inactive) | inactive | -8.79% (inactive)
Nc1nnnn1/N=C/c1cccc(Oc2ccccc2)c1 | 539 | -12.1% (inactive) | 65.8% (inactive) | 88.7 | 1.62 | -1.31 | -1.66 | 21% (inactive) | -0.523 (inactive) | -1.8e-05 (inactive) | 0.00678 (inactive) | inactive | 13.4% (inactive)
CCOc1ccc(S(=O)(=O)NC(C)(C)C)cc1-c1nc2c(C(C)(C)C)nn(C)c2c(=O)[nH]1 | 654 | -6.1% (inactive) | -8.5% (inactive) | 99.3 | 2.17 | -1.88 | -0.971 | 31.4% (inactive) | -0.462 (inactive) | -5.9e-05 (inactive) | 0.0055 (inactive) | inactive | 88.4% (active)
CCC(=O)N(Cc1cccs1)C1CCOC(C)(C)C1 (stereo unspecified) | 541 | 6.5% (inactive) | 6.3% (inactive) | 166 | 0.577 | -0.186 | 0.0071 | 1.9e-07% (inactive) | -0.389 (inactive) | -3e-05 (inactive) | 0.00514 (inactive) | inactive | 11.9% (inactive)
CSc1nc2sc3c(c2c2nnnn12)CCC3 | 594 | -5.2% (inactive) | -73% (inactive) | 143 | -0.0727 | 0.543 | 0.37 | 1.63% (inactive) | -0.441 (inactive) | -0.000113 (inactive) | 0.00506 (inactive) | inactive | 17.9% (inactive)
CCOC(=O)C(C)Sc1nc(-c2cccs2)ccc1C#N (stereo unspecified) | 657 | 0.6% (inactive) | 29.6% (inactive) | 189 | -1.44 | 0.836 | 0.563 | -7.86% (inactive) | -0.427 (inactive) | -5.7e-05 (inactive) | 0.00531 (inactive) | inactive | 4.31% (inactive)
